Measured values reported in publication PMC6500731 (Clinical cancer research : an official journal of the …, 2018).
Read-outs that look alike come from different tables or passages of the source.

Experiments:
[1] = test system: Non-Hodgkin Lymphoma cell lines; test: Viability assay; assay type: cell-based; details: for activity against non-Hodgkin lymphoma (NHL) cell lines (LD50): initial screen hits, DLBCL cell lines, Fig. 1A
[2] = test system: NIH/3T3 cells; test: Viability; assay type: cell-based
[3] = test system: protein synthesis in DLBCL cells; test: O-propargyl puromycin; assay type: cell-based; details: concentrations relative to LD50, 4, 16 or 24 hours
Summary of the method: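 DLBCL cells treated 4, 16 or 24 h with test compound, silvestrol or carboplatin, at concentrations scaled to each agent's LD50. Cells pulsed with O-propargyl puromycin, washed twice in PBS and click-labelled with Alexa-488 azide. Flow cytometry gave mean fluorescence on live-gated cells, normalised to DMSO. Mean ± SEM, n=3; unpaired two-tailed t-tests with Benjamini–Krieger–Yekutieli correction.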

[4] = test system: eIF2α-S51 A/A and S/S MEFs; test: Viability; assay type: cell-based, Murine; details: Mus musculus, 72 h
[5] = target: DDX39A (Homo sapiens, UniProt O00148); test: Malachite green ATP hydrolysis counter-screen, DDX39A; assay type: biochemical
[6] = test system: DLBCL cell lines; test: Proliferation assay; assay type: cell-based; details: three DLBCL cell lines, single elatol treatment
Summary of the method: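 Three DLBCL lines seeded on day 0 and given a single dose of DMSO vehicle or test compound at indicated concentrations. Viable cells counted daily by trypan blue exclusion. Mean ± SEM, n=3.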

[7] = test system: SU-DHL-6 flank tumors; test: SU-DHL-6 xenograft; assay type: in vivo
Summary of the method: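 Female SCID mice, 8–10 weeks old. 2 × 10^6 SU-DHL-6 cells, washed in ice-cold PBS and mixed 1:1 with matrigel, injected s.c. into the right flank. At 60 mm3, mice pair-matched to vehicle (sterile water, 5.2% tween-80, 5.2% PEG-400) or 20 mg/kg test compound i.p. daily for 5 days. Weight and tumor volume measured twice weekly; mean ± SEM, n=8.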

[8] = target: p97 (Homo sapiens, UniProt P55072); test: Malachite green ATP hydrolysis counter-screen, p97; assay type: biochemical
[9] = test system: primary chronic lymphocytic leukemia (CLL) cells; test: OPP labeling in primary CLL patient cells; assay type: cell-based
[10] = test system: DLBCL cell lines; test: Apoptosis assay; assay type: cell-based
Summary of the method: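 Flow-cytometric cell death: DLBCL cell lines treated as indicated for 24 h, alone or combined with the PERK inhibitor GSK2606414 or with 200 nM ISRIB. Cells washed once in ice-cold PBS, then co-stained with PE-Annexin V and 7-aminoactinomycin D. Mean ± SEM, n=3 biological replicates; unpaired two-tailed t-tests.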

[11] = test system: OCI-Ly3 xenograft; test: OCI-Ly3 xenograft; assay type: in vivo
Summary of the method: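 Female SCID mice, 8–10 weeks old. 10 × 10^6 OCI-Ly3 cells, washed in ice-cold PBS and mixed 1:1 with matrigel, implanted s.c. in the flank. Tumors dissected at 500 mm3, dissociated, and 1 × 10^6 serially transplanted cells implanted s.c. At ≥50 mm3, mice pair-matched to vehicle or 40 mg/kg i.p. twice weekly. Weight and tumor volume monitored twice weekly; n=8; two-way ANOVA.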

[12] = target: human chaperone HSP70 (Homo sapiens, UniProt P0DMV8); test: Malachite green ATP hydrolysis counter-screen, HSP70; assay type: biochemical
[13] = test system: OCI-Ly3 cells; test: Polysome profiling; assay type: cell-based; details: OCI-Ly3, 2 μM elatol
[14] = test system: 97 oncogenic and related kinases; test: Commercial kinome screen; assay type: binding
[15] = test system: Harvard/Wellcome cancer cell line collection; test: Growth inhibition screen, Harvard/Wellcome cell line collection; assay type: cell-based; details: 344/924 cell lines
[16] = target: DDX3 (Homo sapiens, UniProt O00571); test: Malachite green ATP hydrolysis counter-screen, DDX3; assay type: biochemical
[17] = test system: normal human peripheral-blood mononuclear cells; test: Potency against normal peripheral-blood mononuclear cells; assay type: cell-based; details: Fig. S1B
[18] = target: eIF4A1-K238E (Homo sapiens, UniProt P60842, K238E); test: Malachite green ATP hydrolysis assay, eIF4A1-K238E mutant; assay type: biochemical
Summary of the method: (§1)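 Malachite green ATPase run at 37 °C for 1 h. eIF4A1 wild-type, K82R (500 nM) or K238E (500 nM) in 20 mM MES-NaOH pH 6.0, 100 mM potassium acetate, 2.5 mM MgCl2, 1% glycerol, 1 mM DTT. ATP gradient 0–2 mM. Aliquot mixed with 9.3 µM malachite green, 53 mM ammonium molybdate, 1 M HCl, 0.04% Tween 20. Mean ± SEM, n=3.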

[19] = Tolerability in non-tumor bearing SCID mice; assay type: in vivo; details: for tolerability: non-tumor bearing SCID mice
Summary of the method: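 Non-tumor-bearing female SCID mice, 8–10 weeks old, dosed i.p. daily for 5 days at 10, 20 or 30 mg/kg and monitored for weight and activity. Complete blood counts (white blood cells, hemoglobin, platelets) measured on a Hemavet950. For 20 mg/kg: mean ± SEM, n=17 vehicle and 7 treated.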

[20] = test system: OCI-Ly3; test: Protein; assay type: cell-based; details: OCI-Ly3, Fig. S3D
[21] = test system: SNU-398; test: Western blot in SNU-398 cells; assay type: cell-based; details: 16 hours; for activity against mTORC1 targets (phosphorylation of S6 and 4EBP1): 200 nM rapamycin, 100 nM silvestrol, 1 μM elatol
[22] = target: eIF4A1 helicase activity (Homo sapiens, UniProt P60842); test: Fluorescence-based helicase assay; assay type: biochemical; details: cell-free, RNA unwinding de-quenching
[23] = test system: Atf4−/− and WT MEFs; test: Viability; assay type: cell-based, Murine; details: Mus musculus, 72 h, read-out: IC50, viability, Atf4−/− MEFs, 72 hour
[24] = Single-dose maximum tolerated dose study; assay type: in vivo; details: for tolerability, single dose: five female CD-1 mice
[25] = target: bacterial chaperonin GroEL (Escherichia coli, UniProt P0A6F5); test: Malachite green ATP hydrolysis counter-screen, GroEL; assay type: biochemical
[26] = test system: HEK-293 cells; test: Dual-luciferase reporter assay; assay type: cell-based; details: eight-hour treatment
Summary of the method: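 HEK-293 cells (7 × 10^5) transfected with 400 ng of a dual-luciferase plasmid using Lipofectamine 3000. Treated 36 h after transfection for 8 h, then lysed with a dual-luciferase kit and read in triplicate. Luciferase units normalized to DMSO-treated cells; mean ± SEM, n=3.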

[27] = target: eIF4A1-K82R (Homo sapiens, UniProt P60842, K82R); test: Malachite green ATP hydrolysis assay, eIF4A1-K82R mutant; assay type: biochemical
Summary of the method: as §1

[28] = target: T1, eIF4A1 (Homo sapiens, UniProt P60842); test: Isothermal titration calorimetry; assay type: binding
Summary of the method: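 eIF4A dialysed 12 h against 20 mM MES-KOH pH 6.0, 10 mM potassium acetate, 2.5 mM MgCl2, 1% glycerol, 1 mM DTT. Protein was matched to 2% DMSO, degassed and placed in the cell. 12–20 injections of 0.2 mM test compound in the same buffer, every 200 s over 3000 s. Peaks integrated to 75 s post-injection and fit to an independent binding model. Replicates run at 25 and 10 µM eIF4A.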

[29] = target: T1, eIF4A1; test: Malachite green ATP hydrolysis assay, wildtype eIF4A1; assay type: biochemical
Summary of the method: as §1

[30] = target: DDX17 (Homo sapiens, UniProt Q92841); test: Malachite green ATP hydrolysis counter-screen, DDX17; assay type: biochemical
[31] = test system: engrafted B16 murine melanoma cells; details: 10 mg/kg daily i.p. or p.o.; cited from earlier work
[32] = test system: SNU-398; test: Viability assay in SNU-398 cells; assay type: cell-based; details: for type of effect on SNU-398 cells: 72-hour treatment; for LD50: SNU-398, 72-hour treatment

T1 sequence (P60842 whole entry): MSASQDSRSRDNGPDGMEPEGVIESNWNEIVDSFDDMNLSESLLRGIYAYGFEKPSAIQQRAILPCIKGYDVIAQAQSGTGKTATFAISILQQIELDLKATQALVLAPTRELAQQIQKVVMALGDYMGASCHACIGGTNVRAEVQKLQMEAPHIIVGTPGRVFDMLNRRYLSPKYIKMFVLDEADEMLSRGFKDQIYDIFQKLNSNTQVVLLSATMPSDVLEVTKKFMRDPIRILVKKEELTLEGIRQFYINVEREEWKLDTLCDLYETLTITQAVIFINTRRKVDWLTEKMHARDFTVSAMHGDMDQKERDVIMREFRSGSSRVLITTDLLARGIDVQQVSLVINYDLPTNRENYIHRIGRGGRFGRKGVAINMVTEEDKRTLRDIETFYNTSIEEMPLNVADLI
eIF4A1-K238E, sequence (P60842 whole entry K238E): as the sequence (P60842 whole entry) above, with K238E counted along it
p97, sequence (P55072 whole entry): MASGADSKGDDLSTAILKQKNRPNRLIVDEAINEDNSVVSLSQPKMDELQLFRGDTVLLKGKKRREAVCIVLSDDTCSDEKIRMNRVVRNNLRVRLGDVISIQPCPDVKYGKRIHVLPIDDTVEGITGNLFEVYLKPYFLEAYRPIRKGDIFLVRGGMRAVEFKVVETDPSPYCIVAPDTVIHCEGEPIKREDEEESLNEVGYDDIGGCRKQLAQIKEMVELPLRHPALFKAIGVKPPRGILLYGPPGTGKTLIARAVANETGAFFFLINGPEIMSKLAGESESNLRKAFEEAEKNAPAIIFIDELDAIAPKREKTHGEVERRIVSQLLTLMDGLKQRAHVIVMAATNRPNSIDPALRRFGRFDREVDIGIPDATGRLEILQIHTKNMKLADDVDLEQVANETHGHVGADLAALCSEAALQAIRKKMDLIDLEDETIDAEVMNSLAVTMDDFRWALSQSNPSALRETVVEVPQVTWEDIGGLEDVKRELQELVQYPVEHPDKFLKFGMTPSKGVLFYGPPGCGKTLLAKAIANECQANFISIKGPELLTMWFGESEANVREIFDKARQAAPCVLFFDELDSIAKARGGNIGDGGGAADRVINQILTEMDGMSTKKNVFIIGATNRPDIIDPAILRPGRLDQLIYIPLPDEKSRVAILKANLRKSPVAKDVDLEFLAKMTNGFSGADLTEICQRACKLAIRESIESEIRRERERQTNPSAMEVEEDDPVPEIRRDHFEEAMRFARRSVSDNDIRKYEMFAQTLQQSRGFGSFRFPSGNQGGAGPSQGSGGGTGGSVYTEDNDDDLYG
eIF4A1-K82R, sequence (P60842 whole entry K82R): as the sequence (P60842 whole entry) above, with K82R counted along it
DDX39A, sequence (O00148 whole entry, species assumed): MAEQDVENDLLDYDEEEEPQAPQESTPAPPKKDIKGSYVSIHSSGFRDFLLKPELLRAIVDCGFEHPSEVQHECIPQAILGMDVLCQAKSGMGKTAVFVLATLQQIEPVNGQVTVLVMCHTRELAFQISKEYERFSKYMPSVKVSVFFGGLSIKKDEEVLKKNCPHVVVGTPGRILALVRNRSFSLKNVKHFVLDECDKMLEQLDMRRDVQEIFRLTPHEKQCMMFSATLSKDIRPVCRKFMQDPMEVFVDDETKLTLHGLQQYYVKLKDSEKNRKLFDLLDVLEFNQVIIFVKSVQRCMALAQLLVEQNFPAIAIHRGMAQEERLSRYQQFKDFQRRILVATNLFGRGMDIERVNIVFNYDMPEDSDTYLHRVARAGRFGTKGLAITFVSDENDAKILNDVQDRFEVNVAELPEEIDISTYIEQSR
eIF4A1 helicase activity, sequence (P60842 whole entry): as the sequence (P60842 whole entry) above
bacterial chaperonin GroEL, sequence (P0A6F5 whole entry): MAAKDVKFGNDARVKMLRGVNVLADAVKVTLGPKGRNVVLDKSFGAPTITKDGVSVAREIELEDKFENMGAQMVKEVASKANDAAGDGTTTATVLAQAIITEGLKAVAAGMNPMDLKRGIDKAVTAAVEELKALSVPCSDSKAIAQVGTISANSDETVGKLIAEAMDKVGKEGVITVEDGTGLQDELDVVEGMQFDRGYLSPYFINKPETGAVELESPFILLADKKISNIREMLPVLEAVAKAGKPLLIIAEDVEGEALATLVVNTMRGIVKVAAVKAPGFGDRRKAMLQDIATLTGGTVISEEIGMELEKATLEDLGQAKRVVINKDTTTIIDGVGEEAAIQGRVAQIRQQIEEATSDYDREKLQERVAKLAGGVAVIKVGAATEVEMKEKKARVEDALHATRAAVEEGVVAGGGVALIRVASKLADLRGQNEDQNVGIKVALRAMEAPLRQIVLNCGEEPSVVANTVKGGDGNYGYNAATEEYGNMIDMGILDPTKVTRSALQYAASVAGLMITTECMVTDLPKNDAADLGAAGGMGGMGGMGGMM
DDX3, sequence (O00571 whole entry, species assumed): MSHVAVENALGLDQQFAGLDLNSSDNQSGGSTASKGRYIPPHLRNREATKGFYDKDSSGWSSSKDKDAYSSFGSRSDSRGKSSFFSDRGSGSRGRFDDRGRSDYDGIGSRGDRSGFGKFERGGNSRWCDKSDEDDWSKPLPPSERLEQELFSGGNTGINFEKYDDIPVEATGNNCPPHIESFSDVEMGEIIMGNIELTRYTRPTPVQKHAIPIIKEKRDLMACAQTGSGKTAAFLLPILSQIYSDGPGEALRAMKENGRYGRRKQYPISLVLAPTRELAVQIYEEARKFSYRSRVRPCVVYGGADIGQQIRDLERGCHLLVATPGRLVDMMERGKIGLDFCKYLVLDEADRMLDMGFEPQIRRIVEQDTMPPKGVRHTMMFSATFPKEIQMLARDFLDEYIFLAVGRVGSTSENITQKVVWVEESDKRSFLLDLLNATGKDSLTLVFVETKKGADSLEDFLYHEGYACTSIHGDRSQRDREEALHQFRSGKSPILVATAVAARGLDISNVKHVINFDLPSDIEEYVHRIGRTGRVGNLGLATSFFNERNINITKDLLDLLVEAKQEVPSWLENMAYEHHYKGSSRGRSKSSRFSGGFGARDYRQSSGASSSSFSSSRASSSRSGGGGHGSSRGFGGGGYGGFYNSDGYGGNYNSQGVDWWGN
DDX17, sequence (Q92841 whole entry, species assumed): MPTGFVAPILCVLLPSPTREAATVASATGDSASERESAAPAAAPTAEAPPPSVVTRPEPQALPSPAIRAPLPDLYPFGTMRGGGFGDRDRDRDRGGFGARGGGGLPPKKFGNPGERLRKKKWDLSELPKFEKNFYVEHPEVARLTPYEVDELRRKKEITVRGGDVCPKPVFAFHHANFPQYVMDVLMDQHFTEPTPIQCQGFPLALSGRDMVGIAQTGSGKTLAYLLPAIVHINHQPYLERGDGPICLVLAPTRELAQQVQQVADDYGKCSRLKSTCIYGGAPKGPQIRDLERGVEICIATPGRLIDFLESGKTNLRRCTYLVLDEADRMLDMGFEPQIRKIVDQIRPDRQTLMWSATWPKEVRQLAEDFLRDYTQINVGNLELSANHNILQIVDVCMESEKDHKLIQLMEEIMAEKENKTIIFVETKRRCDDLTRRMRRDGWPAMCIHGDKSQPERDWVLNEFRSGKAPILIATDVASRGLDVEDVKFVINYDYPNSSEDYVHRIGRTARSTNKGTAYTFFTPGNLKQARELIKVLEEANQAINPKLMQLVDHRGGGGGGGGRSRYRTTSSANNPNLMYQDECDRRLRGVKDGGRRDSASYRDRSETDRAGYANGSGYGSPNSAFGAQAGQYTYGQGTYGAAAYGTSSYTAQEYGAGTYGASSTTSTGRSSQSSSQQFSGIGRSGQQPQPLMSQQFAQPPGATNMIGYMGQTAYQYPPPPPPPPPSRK
human chaperone HSP70, sequence (P0DMV8 whole entry): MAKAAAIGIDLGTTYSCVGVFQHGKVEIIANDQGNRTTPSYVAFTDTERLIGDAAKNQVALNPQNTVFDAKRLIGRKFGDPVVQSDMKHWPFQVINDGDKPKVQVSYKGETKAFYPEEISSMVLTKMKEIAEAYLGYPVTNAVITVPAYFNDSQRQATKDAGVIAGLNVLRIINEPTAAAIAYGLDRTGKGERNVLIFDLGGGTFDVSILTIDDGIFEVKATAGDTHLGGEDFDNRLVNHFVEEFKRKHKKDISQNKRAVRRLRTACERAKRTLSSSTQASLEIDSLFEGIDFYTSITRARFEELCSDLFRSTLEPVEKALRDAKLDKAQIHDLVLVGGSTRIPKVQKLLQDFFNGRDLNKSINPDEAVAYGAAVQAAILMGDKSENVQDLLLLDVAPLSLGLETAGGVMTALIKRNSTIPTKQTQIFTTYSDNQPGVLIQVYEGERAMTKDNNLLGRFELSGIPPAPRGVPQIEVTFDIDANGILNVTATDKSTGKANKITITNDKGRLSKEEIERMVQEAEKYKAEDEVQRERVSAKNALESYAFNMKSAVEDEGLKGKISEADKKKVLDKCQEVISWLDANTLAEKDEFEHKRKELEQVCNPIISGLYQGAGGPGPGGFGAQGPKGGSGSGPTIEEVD

C=C1CC[C@@](C)(c2cc(Br)c(C)cc2O)[C@H]1C [allolaurinterol, reference compound]
activity against non-Hodgkin lymphoma (NHL) cell lines (LD50) [1]: > 10 µM

N.N.O=C([O-])C1(C(=O)[O-])CCC1.[Pt+2] [carboplatin]
change in drug sensitivity on eIF4A1 knockdown ([2]; NIH-3T3 shRLuc vs sh4A1): no change in drug sensitivity | protein synthesis measured by incorporation of OPP [3]: no significant decline

C=C1C[C@H](O)[C@H](Br)C(C)(C)[C@@]12CCC(C)=C(Cl)C2 [elatol]
protein synthesis measured by incorporation of OPP [3]: global decline of protein synthesis | IC50 ([4]; read-out: IC50, viability, eIF2α-S51 A/A MEFs, 72 hour): 1030 nM | IC50 ([4]; read-out: IC50, viability, eIF2α-S51 S/S MEFs, 72 hour): 1400 nM | activity against ATP hydrolysis by DDX39A [5]: no activity | effect on proliferation [6]: completely halted proliferation | time tumor growth was halted from the start of treatment ([7]; 20 mg/kg i.p. daily for 5 days, one cycle): 12 days | tolerability in tumor-bearing mice ([7]; 20 mg/kg i.p. daily, first five-day cycle): weight loss and overt signs of toxicity | activity against ATP hydrolysis by p97 [8]: no activity | protein translation measured by OPP labeling ([9]; primary CLL cells stimulated with anti IgM): significantly reduced protein translation | OPP labeling ([9]; unstimulated primary CLL cells, or non-malignant T-cells): did not significantly inhibit OPP labeling | effect of ISRIB on elatol's toxicity ([10]; OCI-Ly3 cells, combination with 200 nM ISRIB): no effect | effect of PERK inhibitor GSK2606414 on elatol's potency ([10]; annexin V staining, 24 hours, combination with PERKi): no significant reversal | apoptosis ([10]; by 24 hours, most sensitive DLBCL line): greater than 50% | tolerability in tumor-bearing mice ([11]; 40 mg/kg i.p. twice per week): well-tolerated | tumor growth compared to vehicle-treated controls ([11]; 40 mg/kg i.p. twice per week, p=0.0117): significant reduction of tumor growth | tolerability in tumor-bearing mice ([11]; single dose at 65 mg/kg, OCI-Ly3 engrafted SCID mice): morbidity and weight loss | activity against ATP hydrolysis by HSP70 [12]: no activity | polysome translation ([13]; 16 hours): complete elimination of polysome translation | polysome translation ([13]; two-hour treatment): moderately reduced polysome translation | activity against 97 oncogenic and related kinases [14]: no activity | share of cell lines having IC50 < 1μM [15]: 37% | activity against ATP hydrolysis by DDX3 [16]: no activity | potency against normal PBMC relative to tumor lines [17]: less potent | IC50 [18]: 34200 ± 12800 nM | toxic concentration in the preliminary screen of cancer cell lines ([1]; preliminary screen): less than 1 μM | fold less potent than silvestrol ([1]; sensitive tumor cells in vitro): 5–10 fold | tolerability ([19]; 10 mg/kg daily x 5 days i.p.): neither 10 mg/kg nor 20 mg/kg resulted in signs of toxicity | Day 5 complete blood counts versus vehicle ([19]; 20 mg/kg daily for 5 days): no differences | tolerability ([19]; 20 mg/kg daily x 5 days i.p.): neither 10 mg/kg nor 20 mg/kg resulted in signs of toxicity | tolerability ([19]; 30 mg/kg daily i.p., stopped after three days): weight loss and reduced animal activity | concentration at which mRNA reductions become significant [20]: 500 to 1000 nM | concentration at which protein-expression changes begin [20]: 100 nM | activity against mTORC1 targets (phosphorylation of S6 and 4EBP1) [21]: no activity | ATF4 expression ([21]; SNU-398, 1 μM elatol): induced expression of the transcription factor ATF4 | effect on eIF4A1 helicase activity [22]: inhibition | IC50 [23]: 2780 nM | tolerability, single dose ([24]; 50 mg/kg single i.p. dose): tolerated 50 mg/kg without issue | tolerability, single dose ([24]; 65 mg/kg single i.p. dose): tolerated 65 mg/kg without issue | mice dying or moribund requiring sacrifice ([24]; 80 mg/kg single i.p. dose, within five days): 3/5 | mortality, single dose ([24]; 100 mg/kg single i.p. dose, within five days): all five animals in group 2 died | tolerated dose relative to silvestrol ([24]; CD-1, SCID, mouse, in vivo, 14 days): ~ 100 x | activity against ATP hydrolysis by GroEL [25]: no activity | cap-dependent versus IRES driven luciferase expression [26]: down-regulated cap-dependent protein translation more strongly than cap-independent IRES driven expression | IC50 [27]: 85500 ± 31800 nM | Kd [28]: 1980 ± 310 nM | IC50 [29]: 16400 nM | activity against ATP hydrolysis by DDX17 [30]: no activity | antitumor activity [31]: antitumor activity | type of effect on SNU-398 cells [32]: highly cytotoxic | LD50 [32]: 219 nM

CC(C)=C[C@@H]1C[C@H](C)c2c(O)cc(C)c3c2C1=C(C)C(=O)C3=O [elisabatin A, reference compound]
activity against non-Hodgkin lymphoma (NHL) cell lines (LD50) [1]: > 10 µM

CO[C@H]1C[C@@H]2CC[C@@H](C)[C@@](O)(O2)C(=O)C(=O)N2CCCC[C@H]2C(=O)O[C@H]([C@H](C)C[C@@H]2CC[C@@H](O)[C@H](OC)C2)CC(=O)[C@H](C)/C=C(\C)[C@@H](O)[C@@H](OC)C(=O)[C@H](C)C[C@H](C)/C=C/C=C/C=C/1C [rapamycin, reference compound]
activity against mTORC1 targets (phosphorylation of S6 and 4EBP1) [21]: potently inhibits phosphorylation | type of effect on SNU-398 cells [32]: cytostatic

COC(=O)[C@H]1[C@@H](O)[C@@]2(O)c3c(OC)cc(O[C@@H]4O[C@@H]([C@H](O)CO)CO[C@H]4OC)cc3O[C@@]2(c2ccc(OC)cc2)[C@@H]1c1ccccc1 [silvestrol]
increased potency of silvestrol relative to elatol ([2]; 3T3 fibroblasts, Fig. 5F): > 500 x | protein synthesis measured by incorporation of OPP [3]: global decline of protein synthesis | activity against mTORC1 targets (phosphorylation of S6 and 4EBP1) [21]: no activity | type of effect on SNU-398 cells [32]: highly cytotoxic | LD50 [32]: 41 nM
